In ChEMBL document CHEMBL1147080, “Inhibition of hepatitis C virus replication by peroxidation of arachidonate and restoration by vitamin E” (Proc Natl Acad Sci U S A, 2007):
Activity calls are given as the source filed them. No cut-off for these calls is given here.

Experiments:
Hepatitis C virus [1] = assay: Inhibition of hepatitis C virus replication in Huh7-K2040 cells in presence of fetal calf serum medium assessed as increase of malondialdehyde at 0.1 mM relative to control; assay type: functional, Hepacivirus hominis
Procedure, shortened: (§1)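 Huh7 or Huh7-K2040 cells seeded 7 × 10^5 per 60-mm dish. On day 1 switched to 10% FCS or 10% delipidated FCS, with or without 0.1 mM BSA-conjugated arachidonate and 0.3 μM vitamin E, for 16 h. MDA measured by TBARS kit at 532 nm in homogenates of cells pooled from two dishes, normalized to cellular protein. Mean ± SD, three independent experiments.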

Hepatitis C virus [2] = assay: Inhibition of hepatitis C virus replication in Huh7-K2040 cells in presence of delipidated fetal calf serum medium assessed as increase of malondialdehyde at 0.1 mM after 48 hrs; assay type: functional, organism-based; settings: Hepacivirus hominis
Procedure, shortened: (§2)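 Huh7-K2040 cells (7 × 10^5 per 60-mm dish) switched on day 1 to 10% delipidated FCS with 0.1 mM BSA-conjugated arachidonate and harvested over a time course up to 72 h. MDA measured by TBARS assay at 532 nm, normalized to protein, relative to cells at time 0. Data from a representative experiment.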

Hepatitis C virus [3] = assay: Inhibition of hepatitis C virus replication in Huh7-K2040 cells in presence of fetal calf serum assessed viral RNA level at 0.1 mM by RT-PCR relative to control; assay type: functional, Hepacivirus hominis; set-up: scale not given: the % may be the effect or the level left
Procedure, shortened: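 Huh7-K2040 cells (subgenomic genotype 1b replicon) were seeded at 4 × 10^5 per 60-mm dish. From day 2 they were cultured in 10% FCS with 0.1 mM BSA-conjugated fatty acid for 72 h. HCV RNA was measured by real-time PCR with 36B4 as invariant control (comparative CT), relative to untreated FCS cells; mean ± SD, three independent experiments.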

Hepatitis C virus [4] = assay: Inhibition of hepatitis C virus replication in Huh7-K2040 cells in presence of delipidated fetal calf serum assessed viral RNA level at 0.1 mM by RT-PCR relative to control; assay type: functional, Hepacivirus hominis; set-up: scale not given: the % may be the effect or the level left
Procedure, shortened: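 Huh7-K2040 cells seeded at 4 × 10^5 per 60-mm dish. On day 2 switched to 10% FCS or delipidated FCS with 0.1 mM BSA-conjugated fatty acids for 72 h. HCV RNA measured by real-time RT-PCR in triplicate, normalized to 36B4 by comparative CT, relative to untreated FCS control. Mean ± SD, three independent experiments.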

Hepatitis C virus [5] = assay: Inhibition of hepatitis C virus replication in Huh7-K2040 cells in presence of delipidated fetal calf serum medium by RT-PCR; assay type: functional, organism-based, Hepacivirus hominis
Procedure, shortened: (§3)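 Huh7-K2040 replicon cells (4 × 10^5 per 60-mm dish) switched on day 2 to 10% FCS or 10% delipidated FCS with graded BSA-conjugated arachidonate for 72 h. HCV RNA measured by real-time RT-PCR against 36B4 by comparative CT, relative to cells without arachidonate in the same serum. IC50 read from dose–response. Mean ± SD, three independent experiments.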

Hepatitis C virus [6] = assay: Inhibition of hepatitis C virus replication in Huh7-K2040 cells in presence of delipidated fetal calf serum medium assessed as reduction in viral RNA level at 0.1 mM after 12 hrs relative to control; assay type: functional, Hepacivirus hominis; set-up: scale not given: the % may be the effect or the level left
Procedure, shortened: (§4)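 Time course in Huh7-K2040 cells (7 × 10^5 per 60-mm dish) given 10% delipidated FCS plus 0.1 mM BSA-conjugated arachidonate from day 1. HCV RNA measured by TaqMan real-time RT-PCR, normalized to 36B4 by comparative CT, relative to cells at time 0. Data from a representative experiment.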

Hepatitis C virus [7] = assay: Inhibition of hepatitis C virus replication in Huh7-K2040 cells in presence of delipidated fetal calf serum medium assessed as reduction in viral RNA level at 0.1 mM after 72 hrs relative to control; assay type: functional, Hepacivirus hominis; set-up: scale not given: the % may be the effect or the level left; procedure, shortened: as §4
Hepatitis C virus [8] = assay: Inhibition of hepatitis C virus replication in Huh7-K2040 in presence of delipidated fetal calf serum medium assessed as increase of malondialdehyde at 0.1 mM after 12 to 24 hrs; assay type: functional, organism-based; settings: Hepacivirus hominis; procedure, shortened: as §2
Hepatitis C virus [9] = assay: Reversal of inhibition of hepatitis C virus replication in Huh7-K2040 cells in presence of delipidated fetal calf serum medium assessed as malondialdehyde level at 0.1 mM in presence of vitamin E; assay type: functional, organism-based; settings: Hepacivirus hominis; procedure, shortened: as §1
[10] = Cytotoxicity against human Huh7-K2040 cells in delipidated fetal calf serum medium; assay type: cell-based; settings: huh-7
Procedure, shortened: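 Huh7-K2040 replicon cells (7 × 10^5 per 60-mm dish) moved on day 1 to medium with 10% delipidated FCS and 0.1 mM BSA-conjugated arachidonate, or to 10% FCS medium. Cells harvested at set times. Growth followed as total cellular protein by BCA, relative to protein at time 0. Data from a representative experiment.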

Hepatitis C virus [11] = assay: Inhibition of hepatitis C virus replication in Huh7-K2040 cells in presence of delipidated fetal calf serum medium assessed as increase of malondialdehyde at 0.1 mM relative to control; assay type: functional, Hepacivirus hominis; procedure, shortened: as §1
Hepatitis C virus [12] = assay: Inhibition of hepatitis C virus replication in Huh7-K2040 cells in presence of fetal calf serum medium by RT-PCR; assay type: functional, organism-based, Hepacivirus hominis; procedure, shortened: as §3
Hepatitis C virus [13] = assay: Inhibition of hepatitis C virus replication in Huh7-K2040 cells in presence of delipidated fetal calf serum medium assessed as decrease of malonaldehyde at 0.1 mM after 72 hrs relative to control; set-up: scale not given: the % may be the effect or the level left
Hepatitis C virus [14] = assay: Increase in hepatitis C virus replication in Huh7-K2040 cells in presence of delipidated fetal calf serum medium at 0.3 uM by RT-PCR relative to control; assay type: functional, organism-based; settings: Hepacivirus hominis
Procedure, shortened: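 Replicon-bearing Huh7 cells (genotype 1b subgenomic HCV replicon), 4 × 10^5 cells per 60-mm dish on day 0. On day 2 they were switched to medium with 10% delipidated FCS plus 0.3 μM lipid-soluble vitamin/lipid. Harvested after 72 h. HCV RNA was measured by qRT-PCR, normalized to 36B4 by comparative CT, relative to FCS-cultured controls; mean ± SD of three independent experiments.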

Hepatitis C virus [15] = assay: Increase of hepatitis C virus replication in Huh7-K2040 cells in fetal calf serum medium in absence of arachidonate by RT-PCR relative to control; assay type: functional, organism-based; settings: Hepacivirus hominis
Hepatitis C virus [16] = assay: Increase of hepatitis C virus replication in Huh7-K2040 cells in delipidated fetal calf serum medium in presence of arachidonate by RT-PCR relative to control; assay type: functional, organism-based; settings: Hepacivirus hominis
Procedure, shortened: (§5)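 Huh7 cells carrying a genotype 1b subgenomic replicon were seeded on day 0. On day 2 they were moved to medium with 10% delipidated FCS, with or without 0.1 mM BSA-conjugated arachidonate, and given graded vitamin E. After 72 h HCV RNA was quantified by real-time PCR against 36B4 (comparative CT), relative to untreated controls kept in 10% FCS; three independent experiments.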

Hepatitis C virus [17] = assay: Increase of hepatitis C virus replication in Huh7-K2040 cells in fetal calf serum medium in presence of arachidonate by RT-PCR relative to control; assay type: functional, organism-based; settings: Hepacivirus hominis
Procedure, shortened: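 Replicon Huh7-K2040 cells were seeded at 4 × 10^5 per 60-mm dish. On day 2 they went into 10% FCS or 10% delipidated FCS with 0.1 mM BSA-conjugated arachidonate, ± 0.3 μM vitamin E. Cells were harvested 72 h later. HCV RNA was determined by qRT-PCR (36B4 reference, comparative CT), relative to FCS controls.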

Hepatitis C virus [18] = assay: Restoration of hepatitis C virus replication in Huh7-K2040 cells in presence of delipidated fetal calf serum medium in absence of arachidonate by RT-PCR relative to control; assay type: functional, organism-based; settings: Hepacivirus hominis; procedure, shortened: as §5
Hepatitis C virus [19] = assay: Increase of hepatitis C virus replication in Huh7-K2040 cells in delipidated fetal calf serum medium assessed as increase in […] at 40 nM in presence of arachidonate by RT-PCR relative to control; assay type: functional, organism-based; settings: Hepacivirus hominis; procedure, shortened: as §5
Hepatitis C virus [20] = assay: Restoration of hepatitis C virus replication in Huh7-K2040 cells in delipidated fetal calf serum medium assessed as increase in […] 40 nM in absence of arachidonate by RT-PCR relative to control; assay type: functional, organism-based; settings: Hepacivirus hominis; procedure, shortened: as §5

## CCCCC/C=C\C/C=C\C/C=C\C/C=C\CCCC(=O)O [ARACHIDONIC ACID]
Hepatitis C virus [1]
  Activity: 8
Hepatitis C virus [2]
  Activity: inactive
Hepatitis C virus [3]
  Activity: 50%
Hepatitis C virus [4]
  Activity: 95%
Hepatitis C virus [5]
  IC50: 10 µM
Hepatitis C virus [6]
  Activity: 40%
Hepatitis C virus [7]
  Activity: >90%
Hepatitis C virus [8]
  Activity: Active
Hepatitis C virus [9]
  Activity: Active
[10]
  Activity: Non-toxic
Hepatitis C virus [11]
  Activity: 48
Hepatitis C virus [12]
  IC50: 60 µM
Hepatitis C virus [13]
  Activity: >90%

## CC/C=C\C/C=C\C/C=C\CCCCCCCC(=O)O [LINOLENIC ACID]
Hepatitis C virus [3]
  Activity: 50%

## CCCCCCCC/C=C\CCCCCCCC(=O)O
Hepatitis C virus [3]; Hepacivirus hominis
  Activity: inactive
Hepatitis C virus [14]
  Activity: inactive
Hepatitis C virus [4]; Hepacivirus hominis
  Activity: inactive

## O=C1O[C@H]([C@@H](O)CO)C(O)=C1O
Hepatitis C virus [14]
  Activity: inactive

## COC1=C(OC)C(=O)C(C/C=C(\C)CC/C=C(\C)CC/C=C(\C)CCC=C(C)C)=C(C)C1=O
Hepatitis C virus [14]
  Activity: Active

## VITAMIN E
Hepatitis C virus [15]
  Activity: inactive
Hepatitis C virus [14]
  Activity: Active
Hepatitis C virus [16]
  Activity: 190%
Hepatitis C virus [17]
  Activity: inactive
Hepatitis C virus [18]
  Activity: Active
Hepatitis C virus [19]
  Activity: Active
Hepatitis C virus [20]
  Activity: Active

## CCCCC/C=C\C/C=C\CCCCCCCC(=O)O [LINOLEIC ACID]
Hepatitis C virus [3]
  Activity: 50%
